Screening results deposited in PubChem by The Scripps Research Institute Molecular Screening Center.
Hits are enriched below; roughly 4.6% of the tested compounds scored in any of these assays.
TAAR1 ag = human TAAR1 agonism; CHO RD-HGA16 TAAR1, Fluo-8 calcium fluorescence; vehicle wells 0%, saturating PEA agonist 100%; activation, % at 3 µM; 0.99% of 360,000 active; AID 624467;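 active = activation above the mean activation of all test compounds in the run plus 3 SD, cut at about 38% in these data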
Target sequence (Q96RJ0 whole entry, looked up): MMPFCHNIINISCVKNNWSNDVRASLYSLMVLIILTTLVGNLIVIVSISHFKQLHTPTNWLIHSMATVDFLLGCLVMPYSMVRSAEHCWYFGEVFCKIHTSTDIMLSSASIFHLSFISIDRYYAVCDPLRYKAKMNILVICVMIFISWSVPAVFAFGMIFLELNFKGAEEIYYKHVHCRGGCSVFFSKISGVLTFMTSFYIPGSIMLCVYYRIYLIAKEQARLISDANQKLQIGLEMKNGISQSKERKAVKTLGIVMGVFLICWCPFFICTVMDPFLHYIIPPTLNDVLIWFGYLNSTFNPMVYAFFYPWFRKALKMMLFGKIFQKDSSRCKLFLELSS
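Test system: RD-HGA16 (CHO) cells co-expressing Gα16 and hTAAR1 / Benchmarks: DMSO vehicle as 0%, PEA at EC100 as 100% / Repeats: no replicates (n 1) / Measure: % activation from peak over basal fluorescence ratio, DMSO-to-PEA scaled / Timing: 17-24 h plating, Fluo-8 75 min 37 °C, 30 min RT / Technique: kinetic Fluo-8 calcium fluorescence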
OX1R antag-1 = blocks the human orexin 1 receptor; inhibition, % at 6.6 µM; AID 485270; OX1R-expressing cells, FRET antagonist read-out; 1.8% of 330,000 active; in the data active = inhibition mostly above about 38%, no sharp cut-off; inactive = mostly below about 40%;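 note: 0% = agonist challenge alone and 100% = reference antagonist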
TAAR1 antagonist = human TAAR1 antagonism | CHO RD-HGA16 TAAR1, Fluo-8 calcium fluorescence, antagonist | Q96RJ0 | 1.5% of 360,000 active | AID 624466 | inhibition, % at 3 µM;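 active = inhibition above a per-plate cutoff, the mean inhibition of test compounds on that plate plus 3 SD, cut at about 49% in these data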;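 note: 0% = DMSO plus EC80 beta-PEA response and 100% = DMSO alone without agonist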
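System: RD-HGA16 CHO cells with stable hTAAR1 and Gα16 | Probe or stimulus: EC80 β-phenethylamine stimulus | Dosing: 3 µM, single point | Times: Dye loading 75 min at 37 °C, then 30 min room temperature | Measured by: Fluo-8 calcium-sensitive fluorescence | Read-out basis: % inhibition of agonist calcium response | Replicates: n of 1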
OX1R antag-2 = blocks the human orexin 1 receptor. CHO/OX1R cells, Fluo-8 calcium fluorescence, orexin A. inhibition, % at 5 µM. 0.43% of 330,000 active. AID 434989;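 active = inhibition above its plate's threshold, mean inhibition of all tested compounds on the plate plus 3 SD, cut at about 37% in these data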;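 note: 0% = orexin A challenge wells and 100% = SB-334867-A antagonist wells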
CHO parental Ca = counter-screen for OX1R antagonists: effect in parental CHO cells. parental CHO-K1, ATP-induced calcium, Fluo-8 fluorescence. inhibition, % at 5.6 µM. 0.63% of 330,000 active. AID 463079;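 active = inhibition above that plate's mean sample inhibition plus 3 SD, cut at about 26% in these data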;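 note: 0% = ATP-challenged DMSO wells and 100% = DMSO wells without ATP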
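Test system: untransfected parental CHO cell line; also added: ATP stimulus; dosing: 5.6 µM, single dose; signal: calcium-sensitive Fluo-8 fluorescence; measure: percent inhibition of ATP-evoked calcium rise, normalized to controls; benchmarks: low control ATP plus DMSO, high control DMSO only; replication: one well per compound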
GPR7 antagonist = antagonists of human GPR7 (neuropeptides B/W receptor 1) | P48145 | GPR7-expressing cells, fluorescence antagonist assay | inhibition, % at 4.4 µM | 1.1% of 290,000 active | AID 1861; in the data active = inhibition above about 16%, passing the limit was not always enough;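 note: cells stimulated with the agonist NPW; 0% = agonist with vehicle and 100% = vehicle without agonist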
Target sequence (P48145 whole entry, looked up): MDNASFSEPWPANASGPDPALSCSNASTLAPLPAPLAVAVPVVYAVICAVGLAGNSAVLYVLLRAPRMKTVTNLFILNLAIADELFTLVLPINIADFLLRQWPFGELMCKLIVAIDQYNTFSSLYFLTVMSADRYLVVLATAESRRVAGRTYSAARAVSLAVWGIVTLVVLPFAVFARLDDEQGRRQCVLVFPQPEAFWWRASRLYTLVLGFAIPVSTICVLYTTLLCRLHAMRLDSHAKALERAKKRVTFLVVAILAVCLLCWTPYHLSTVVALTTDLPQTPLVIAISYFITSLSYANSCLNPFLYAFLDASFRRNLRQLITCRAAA
Starred values were filed as active, the others as inactive; nt = no result given.

SMILES | TAAR1 ag | OX1R antag-1 | TAAR1 antagonist | OX1R antag-2 | CHO parental Ca | GPR7 antagonist
CCc1ccc(-n2cccc2/C=C2/C(=N)N3C(=NC2=O)SN=C3S(C)(=O)=O)cc1 | 1 | 66* | 57* | -1 | -3 | 1
CN(CCc1ccccc1)C(=O)c1cccc(NC(=O)Cc2cccc(NC(=O)C3CCCN(C(=O)c4ccccc4)C3)c2)c1 (stereo unspecified) | 0 | nt | 1 | nt | nt | nt
CCOC(=O)c1sc(C)c2c(=O)n(CC)nnc12 | 11 | 63* | 5 | 7 | -9 | -1
O=C(c1ccco1)N1CCN(C/C=C/c2ccccc2)CC1 | 5 | 13 | -10 | -17 | -15 | -10
CCN(CCN(C)C)C(=O)c1ccc2c(c1NCCO)C(=O)c1ccccc1C2=O | -1 | 75* | -21 | -8 | -9 | 1
O=C(NCC(c1cccs1)N1CCOCC1)c1cc2ccccc2oc1=O (stereo unspecified) | 3 | 26* | 5 | 3 | -22 | nt
COc1ccccc1OCCNc1cc(N2CCCCC2)ccc1[N+](=O)[O-] | 0 | 21 | 34 | -15 | 21 | -2
COc1ccc(C(=O)NNC(=O)c2cc3cccc(OC)c3oc2=O)cc1 | 14 | 50* | -7 | -16 | -5 | 3
COCCCNC(=O)Cn1cnc(C(=O)Nc2ccc(C)c(C)c2)n1 | 2 | 2 | 6 | -14 | -4 | nt
CC(=O)c1ccc(N2CCN(C(=S)Nc3ccc(Oc4ccccc4)cc3)CC2)cc1 | 5 | 52 | 44 | 52* | 45* | 24*
Cc1cc(C)cc(OCC(O)CN2CCC(CN3C(=O)c4cccc5cccc(c45)C3=O)CC2)c1 (stereo unspecified) | 39* | 18 | 0 | 1 | 17 | nt
CNc1ccc(S(=O)(=O)NC)cc1[N+](=O)[O-] | 6 | 64 | 3 | -12 | 2 | -13
COc1ccc(-c2sc3ccc(OC)cc3c2C#CCCO)cc1 | nt | 32 | nt | -1 | -14 | -11
CCN(CC)CCCNC(=O)C1CCC(CNS(=O)(=O)c2ccc(Cl)cc2)CC1 (stereo unspecified) | -2 | -4 | -5 | -14 | -2 | -2
O=S1(=O)CCC(N(N=Cc2ccco2)c2ccccc2)C1 (stereo unspecified) | 2 | nt | -13 | nt | nt | nt
CCOc1ccc(NC(=O)C(C)NC(=O)c2ccccc2Cl)cc1S(=O)(=O)N1CCCC1 (stereo unspecified) | 12 | 7 | -5 | -9 | -19 | nt
CC1(C(=O)Nc2cnc3ccccc3c2)CCN1Cc1cc2ccccc2o1 (stereo unspecified) | 1 | nt | 49* | nt | nt | nt
COc1ccc(N(CC(=O)NCCSCc2ccco2)S(=O)(=O)c2ccccc2)cc1 | 10 | 28 | 19 | -6 | -12 | 3
Cc1nc(N2CCN(S(=O)(=O)c3ccc(F)cc3)CC2)c2c(C)c(C)sc2n1 | 8 | 3 | -10 | -3 | -18 | nt
COc1ccc(C(=O)CCC(=O)NCCc2ccccc2F)cc1 | 39* | -4 | 71* | 8 | -10 | -6
C[C@@H](NC(=O)[C@@H]1CCCN1C(=O)[C@@H]1CCCN1C(=O)c1cccc2ccccc12)c1ccccc1 | 2 | nt | -22 | nt | nt | nt
COc1ccc(CNC(=O)c2oc3ccc(S(=O)(=O)N4CCOCC4)cc3c2C)cc1 | 29 | 4 | 51* | -6 | -12 | 9
C/C(=N\NC(=O)c1ccccc1O)C1C(=O)c2ccccc2C1=O | 16 | 61* | 1 | -21 | -13 | 7
O=C(O)/C=C\c1cn(-c2ccccc2)nc1-c1cc2ccccc2o1 | 1 | 76* | 1 | 15 | 10 | -5
COc1ccccc1N(CC(=O)N/N=C/c1c(O)ccc2ccccc12)S(C)(=O)=O | 19 | 69* | 39 | -11 | -11 | 1
SMILES | TAAR1 ag | OX1R antag-1 | TAAR1 antagonist | OX1R antag-2 | CHO parental Ca | GPR7 antagonist
O=S(=O)(Nc1c(O)ccc2ccccc12)c1ccccc1 | 0 | 64* | -27 | 6 | -27 | nt
O=C(CSC1=NS(=O)(=O)c2ccccc2N1)Nc1ccccc1F | 1 | 26 | -20 | -1 | -3 | nt
O=C(CCl)N(c1ccc(Cl)cc1)c1c[nH]c2ccccc12 | 39* | -2 | 26 | 5 | 0 | 6
Cc1ccc(NN2C(=O)C=C(c3ccc(Cl)cc3)C2=O)cc1 | 37 | 39 | 58* | 73* | 68* | 3
O=c1cc(-c2ccccc2Cl)oc2c(NS(=O)(=O)c3cc(Cl)cc(Cl)c3O)ccc(O)c12 | nt | 70* | nt | 43 | 75* | 13
COc1ccccc1NC(=O)CNC(=O)c1ccc(Br)o1 | 3 | 6 | 3 | -6 | -3 | 10
c1coc(CN(Cc2ccco2)c2ncnc3c2oc2ccccc23)c1 | nt | 37 | nt | 31 | 36* | -12
CNC(=O)COC(=O)/C=C/c1cn(-c2ccccc2)nc1-c1ccc2c(c1)OCCO2 | 4 | 19 | -17 | -9 | 3 | -6
CC(=O)N(Cc1c(C#N)c2ccccc2n1C)c1ccccc1 | 5 | 14 | -28 | -21 | -12 | 2
CCCNC(=O)C1(C)CCCN(Cc2c3ccccc3nn2C)C1 (stereo unspecified) | 3 | nt | -23 | nt | nt | nt
COCCn1c(SCC(=O)Nc2ccc3c(c2)OCCO3)nnc1-c1ccncc1 | 2 | 19 | 2 | 1 | -8 | nt
COc1ccc2c(=O)c(-c3nc(C)cs3)coc2c1 | 7 | 24 | -15 | -19 | -17 | -13
COC(=O)CC1C(=O)NCCN1C(=O)c1cc(OC)c(OC)cc1OC (stereo unspecified) | 2 | -6 | -7 | -15 | 30* | 3
CCc1nc2ccc(C(=O)NCc3ccccc3OC)cn2c1N(C)Cc1ccc(N(C)C)cc1 | -2 | nt | 17 | nt | nt | nt
COc1cc(-c2nc3cnccn3c2Nc2ccc(C(C)C)cc2)ccc1O | 22 | -3 | 39 | -8 | 37* | -9
Cc1nc2ccccn2c1C(=O)N/N=C/c1cc(C)n(-c2ccc(Cl)cc2)c1C | 8 | 14 | 16 | -22 | -21 | -5
CC(C)n1ncc2c(C(=O)NCCOc3ccccc3F)cc(C3CC3)nc21 | 2 | 11 | 50* | -24 | -28 | nt
